Data: ChEMBL document CHEMBL1828601, “Small molecule peptidomimetic inhibitors of importin α/β mediated nuclear transport” (Bioorg Med Chem, 2010)
Active and inactive are the calls of the source. No rule for the calls is given here.

Columns and labels:
FGM [1] = test: Inhibition of importin alpha/beta-mediated nuclear transportation of Alexa555-GST-M9 in human FGM cell nucleus at 500 uM after 30 mins by fluorescence microscopy; assay type: cell-based
Outline: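 Transportin-dependent import measured the same way in permeabilized FGM cells, with 0.5 μM Alexa555-GST-M9 cargo in place of BSA-NLS. Conditions: 3 mg/ml HeLa cytosol, ATP-regenerating system, 0.2 mM GTP, 1% DMSO, 30 min at 30°C. Positive control was 1 mg/ml WGA. Nuclear cargo fluorescence quantified per nucleus by automated imaging.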

FGM [2] = test: Inhibition of importin alpha/beta-mediated nuclear transportation of Alexa555-BSA-NLS in human FGM cell nucleus at 500 uM after 30 mins by fluorescence microscopy; assay type: cell-based

Structure (SMILES) | inhibition (FGM [1]) | inhibition (FGM [2])
CC[C@H](C)[C@H](N)C(=O)N1C[C@@H](C(=O)NCCCCN)[C@H](C(=O)NCCc2ccc3ccccc3c2)C1 | inactive | inactive
CC(C)[C@H](N)C(=O)N1C[C@@H](C(=O)NCCCCN)[C@H](C(=O)NCCc2ccc3ccccc3c2)C1 | inactive | inactive
N[C@@H](Cc1c[nH]c2ccccc12)C(=O)Nc1ccc(C(=O)N[C@@H](CCc2ccccc2)C(=O)O)cc1OCc1ccc(Cl)cc1 | Active | Active
NCCCCNC(=O)[C@@H]1CN(C(=O)[C@@H](N)CCc2ccc(O)cc2)C[C@H]1C(=O)NCCc1ccc2ccccc2c1 | inactive | inactive
C[C@H](N)C(=O)Nc1ccc(C(=O)N[C@@H](CCc2ccccc2)C(=O)O)cc1OCc1ccc(Cl)cc1 | Active | Active
C[C@@H](O)[C@H](N)C(=O)N1C[C@@H](C(=O)NCCCCN)[C@H](C(=O)NCCc2ccc3ccccc3c2)C1 | inactive | inactive
C[C@@H](O)[C@H](N)C(=O)N1C[C@@H](C(=O)NCCc2c[nH]cn2)[C@H](C(=O)NCCc2c[nH]c3ccccc23)C1 | inactive | inactive
N[C@@H](Cc1ccc(O)cc1)C(=O)N1C[C@@H](C(=O)NCCc2c[nH]cn2)[C@H](C(=O)NCCc2c[nH]c3ccccc23)C1 | Active | Active
NCCCCNC(=O)[C@@H]1CN(C(=O)[C@@H](N)CCc2ccc(Cl)cc2)C[C@H]1C(=O)NCCc1ccc2ccccc2c1 | inactive | inactive
N[C@@H](Cc1ccc2ccccc2c1)C(=O)N1C[C@@H](C(=O)NCCc2c[nH]cn2)[C@H](C(=O)NCCc2c[nH]c3ccccc23)C1 | Active | Active
CC[C@@H](C)[C@H](NC(=O)c1ccc(NC(=O)[C@@H](N)CO)c(OCc2c[nH]cn2)c1)C(=O)O | Active | Active
N[C@@H](Cc1c[nH]c2ccccc12)C(=O)N1C[C@@H](C(=O)NCCc2c[nH]cn2)[C@H](C(=O)NCCc2c[nH]c3ccccc23)C1 | Active | Active
CC[C@@H](C)[C@H](NC(=O)c1ccc(NC(=O)[C@@H](N)[C@@H](C)O)c(OCc2c[nH]cn2)c1)C(=O)O | inactive | inactive
NC(=O)C[C@H](N)C(=O)N1C[C@@H](C(=O)NCCc2c[nH]cn2)[C@H](C(=O)NCCc2c[nH]c3ccccc23)C1 | inactive | inactive
NCCCCNC(=O)[C@@H]1CN(C(=O)[C@@H](N)Cc2ccc3ccccc3c2)C[C@H]1C(=O)NCCc1ccc2ccccc2c1 | inactive | inactive
COc1ccc(C[C@H](N)C(=O)N2C[C@@H](C(=O)NCCc3c[nH]cn3)[C@H](C(=O)NCCc3c[nH]c4ccccc34)C2)cc1 | Active | Active
N[C@@H](CC(=O)O)C(=O)Nc1ccc(C(=O)N[C@@H](CCc2ccccc2)C(=O)O)cc1OCc1ccc(Cl)cc1 | Active | Active
N[C@@H](CO)C(=O)Nc1ccc(C(=O)N[C@@H](CCc2ccccc2)C(=O)O)cc1OCc1ccc(Cl)cc1 | Active | Active
COc1ccc(C[C@H](N)C(=O)Nc2ccc(C(=O)N[C@@H](CCc3ccccc3)C(=O)O)cc2OCc2ccc(Cl)cc2)cc1 | inactive | inactive
NCCCCNC(=O)[C@@H]1CN(C(=O)[C@@H](N)Cc2c[nH]c3ccccc23)C[C@H]1C(=O)NCCc1ccc2ccccc2c1 | Active | Active

Structure (SMILES) | inhibition (FGM [1]) | inhibition (FGM [2])
NCCCCNC(=O)[C@@H]1CN(C(=O)[C@@H](N)Cc2cnc[nH]2)C[C@H]1C(=O)NCCc1ccc2ccccc2c1 | inactive | inactive
C[C@H](N)C(=O)N1C[C@@H](C(=O)NCCCCN)[C@H](C(=O)NCCc2ccc3ccccc3c2)C1 | inactive | inactive
CSCC[C@H](N)C(=O)Nc1ccc(C(=O)N[C@@H](CCc2ccccc2)C(=O)O)cc1OCc1ccc(Cl)cc1 | Active | Active
CC(C)C[C@H](N)C(=O)N1C[C@@H](C(=O)NCCc2c[nH]cn2)[C@H](C(=O)NCCc2c[nH]c3ccccc23)C1 | inactive | inactive
C[C@@H](O)[C@H](N)C(=O)Nc1ccc(C(=O)N[C@@H](CCc2ccccc2)C(=O)O)cc1OCc1ccc(Cl)cc1 | inactive | inactive
CC[C@H](C)[C@H](NC(=O)c1ccc(NC(=O)[C@@H](N)Cc2ccc(Cl)cc2)c(OCc2c[nH]cn2)c1)C(=O)O | inactive | inactive
N[C@@H](Cc1ccc(Cl)cc1)C(=O)Nc1ccc(C(=O)N[C@@H](CCc2ccccc2)C(=O)O)cc1OCc1ccc(Cl)cc1 | inactive | inactive
CC[C@H](C)[C@H](NC(=O)c1ccc(NC(=O)[C@@H](N)CC(C)C)c(OCc2c[nH]cn2)c1)C(=O)O | inactive | inactive
N[C@@H](Cc1ccccc1)C(=O)N1C[C@@H](C(=O)NCCc2c[nH]cn2)[C@H](C(=O)NCCc2c[nH]c3ccccc23)C1 | Active | Active
NCCCCNC(=O)[C@@H]1CN(C(=O)[C@@H](N)CCCCN)C[C@H]1C(=O)NCCc1ccc2ccccc2c1 | inactive | inactive
NCCCCNC(=O)[C@@H]1CN(C(=O)[C@@H](N)Cc2ccc(Cl)cc2)C[C@H]1C(=O)NCCc1ccc2ccccc2c1 | inactive | inactive
NCCCCNC(=O)[C@@H]1CN(C(=O)[C@@H](N)CO)C[C@H]1C(=O)NCCc1ccc2ccccc2c1 | inactive | inactive
N[C@@H](CCc1ccc(O)cc1)C(=O)N1C[C@@H](C(=O)NCCc2c[nH]cn2)[C@H](C(=O)NCCc2c[nH]c3ccccc23)C1 | inactive | inactive
CC(C)[C@H](N)C(=O)N1C[C@@H](C(=O)NCCc2c[nH]cn2)[C@H](C(=O)NCCc2c[nH]c3ccccc23)C1 | inactive | inactive
CC[C@H](C)[C@H](NC(=O)c1ccc(NC(=O)[C@@H](N)CCc2ccccc2)c(OCc2c[nH]cn2)c1)C(=O)O | Active | Active
N[C@@H](Cc1ccc2ccccc2c1)C(=O)Nc1ccc(C(=O)N[C@@H](CCc2ccccc2)C(=O)O)cc1OCc1ccc(Cl)cc1 | inactive | inactive
N[C@@H](CC(=O)O)C(=O)N1C[C@@H](C(=O)NCCc2c[nH]cn2)[C@H](C(=O)NCCc2c[nH]c3ccccc23)C1 | inactive | inactive
CC[C@H](N)C(=O)Nc1ccc(C(=O)N[C@H](C(=O)O)[C@@H](C)CC)cc1OCc1c[nH]cn1 | inactive | inactive
CC[C@H](C)[C@H](NC(=O)c1ccc(NC(=O)[C@@H](N)Cc2ccc(O)cc2)c(OCc2c[nH]cn2)c1)C(=O)O | inactive | inactive
NCCCC[C@H](N)C(=O)N1C[C@@H](C(=O)NCCc2c[nH]cn2)[C@H](C(=O)NCCc2c[nH]c3ccccc23)C1 | inactive | inactive
